In data set [1] the target is Epidermal growth factor receptor (Homo sapiens) (UniProt P00533). Description: Inhibition of EGFR (unknown origin) assessed as residual activity at 1 uM relative to control. Put shortly:
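Single-concentration screen at 1 μmol/L against a panel of 208 kinases, run as a commercial service; activity expressed relative to control.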

For data set [2], the target named is Serine/threonine-protein kinase PLK1 (Homo sapiens) (UniProt P53350). Description: Inhibition of PLK1 (unknown origin) assessed as residual activity at 1 uM relative to control. Put shortly:
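Commercial profiling service against a 208-kinase panel; single concentration 1 μmol/L; residual kinase activity expressed relative to control.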

For the next data set, the system named is PC-3. In words: Cytotoxicity against human PC3 cells assessed as reduction in cell viability incubated for 72 hrs by MTT assay. The settings on record: PC-3, 72 h. It counts as functional, cell-based. In a few lines: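 About 5 × 10³ cells/well, seeded overnight at 37 °C, 5% CO₂, in DMEM or RPMI-1640 with 10% FBS and antibiotics. DMSO-dissolved compounds diluted in medium, exposure 72 h.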

In data set [3] the target is T1, Aldehyde dehydrogenase 1A1 (Homo sapiens) (UniProt P00352).
T1 sequence (whole entry): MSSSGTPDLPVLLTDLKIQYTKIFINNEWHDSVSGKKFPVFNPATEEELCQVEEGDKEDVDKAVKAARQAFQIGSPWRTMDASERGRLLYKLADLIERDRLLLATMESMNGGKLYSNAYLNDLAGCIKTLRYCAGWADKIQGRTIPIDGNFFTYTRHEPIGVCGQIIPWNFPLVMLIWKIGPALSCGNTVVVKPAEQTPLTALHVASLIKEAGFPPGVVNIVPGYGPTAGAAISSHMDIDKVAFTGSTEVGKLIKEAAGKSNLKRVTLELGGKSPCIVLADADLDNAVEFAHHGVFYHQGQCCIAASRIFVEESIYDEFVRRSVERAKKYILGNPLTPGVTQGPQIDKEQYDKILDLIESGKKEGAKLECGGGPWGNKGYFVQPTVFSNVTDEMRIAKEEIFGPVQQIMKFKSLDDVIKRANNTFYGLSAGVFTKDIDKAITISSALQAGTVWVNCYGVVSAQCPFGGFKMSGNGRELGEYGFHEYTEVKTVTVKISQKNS
Description: (§1) Inhibition of human ALDH1A1 incubated for 2 hrs.

Data set [4] concerns the target T2, Aldehyde dehydrogenase 1A1 (Homo sapiens, UniProt P00352).
T2 sequence (P00352 whole entry): T1 sequence (whole entry)
The data set is described as §1.

Data set [5] deals with HCT-116. In words: Inhibition of cell stemness in human HCT116 cells assessed as reduction in OCT4 mRNA transcription levels at 20 uM after 24 hrs by RT-qPCR analysis. It counts as functional, cell-based. Put shortly:
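Sorted ALDH⁺ HCT-116 cells treated 24 h; TRIZOL RNA, one-step RT-qPCR (RT 10 min 55 °C; 95 °C 1 min; 39 cycles 95 °C 10 s/60 °C 30 s) with melting-curve check; β-actin reference; fold change by 2^−ΔΔCt; t test, mean ± SD, n = 3.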

For data set [6], the system named is HCT-116. In words: Induction of apoptosis in human HCT116 cells assessed as viable cells at 5 uM after 24 hrs by annexin V-FITC/propidium iodide staining based flow cytometry (reference value: 88.3%). It counts as functional. To be noted: read-out: Activity.
For data set [7], the system named is HCT-116. Description: Induction of apoptosis in human HCT116 cells assessed as early apoptotic cells at 5 uM after 24 hrs by annexin V-FITC/propidium iodide staining based flow cytometry (reference value: 1%). It counts as functional.
In data set [8] the test system is HCT-116. Description: Induction of apoptosis in human HCT116 cells assessed as late apoptotic cells at 5 uM after 24 hrs by annexin V-FITC/propidium iodide staining based flow cytometry (reference value: 5.1%). The class given is functional.
Data set [9] deals with HCT-116. Description: Induction of apoptosis in human HCT116 cells assessed as necrotic cells at 5 uM after 24 hrs by annexin V-FITC/propidium iodide staining based flow cytometry (reference value: 5.6%). It counts as functional.
Data set [10] concerns HCT-116. Description: Induction of apoptosis in human HCT116 cells assessed as late apoptotic cells at 10 uM after 24 hrs by annexin V-FITC/propidium iodide staining based flow cytometry (reference value: 5.1%). It counts as functional.
For data set [11], the system named is HCT-116. In words: Induction of apoptosis in human HCT116 cells assessed as necrotic cells at 10 uM after 24 hrs by annexin V-FITC/propidium iodide staining based flow cytometry (reference value: 5.6%). It counts as functional.
The test system of data set [12] is HCT-116. Description: Induction of apoptosis in human HCT116 cells assessed as necrotic cells at 20 uM after 24 hrs by annexin V-FITC/propidium iodide staining based flow cytometry (reference value: 5.6%). It counts as functional.
Data set [13] has as its system HCT-116. Description: Induction of cell cycle arrest in human HCT116 cells assessed as accumulation at G2/M phase at 20 uM after 24 hrs by propidium iodide-staining based flow cytometry (reference value: 14.67%). The class given is functional.
Data set [14] has as its system HCT-116. In words: Induction of apoptosis in human HCT116 cells assessed as increase in Cyt c protein expression at 20 uM incubated for 24 hrs by Western blot analysis. It counts as functional, cell-based. Put shortly:
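HCT-116 cells at 2 × 10⁵ cells/mL in DMEM/10% FBS, grown 12 h at 37 °C, then treated 24 h (vehicle DMSO). Lysates quantified by BCA, run on 10% SDS-PAGE, PVDF transfer, blocked in 5% milk/TBST, primary antibodies 4 °C overnight, HRP secondary 2 h, chemiluminescent detection; normalized to β-actin, n = 3.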

Data set [15] in a line: Tmax in Sprague-Dawley rat at 25 mg/kg, po measured up to 48 hrs by LC-MS/MS analysis. It counts as ADME, organism-based. To be noted: in vivo. Put shortly:
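Overnight-fasted male SD rats (250−270 g, n = 3/group), single oral 25 mg/kg in 5% CMC-Na (reference sodium salt in phosphate buffer); plasma at 0.25–48 h (12 timepoints), stored −40 °C; LC−MS/MS with internal-standard calibration 3–3000 ng/mL; parameters fitted by model.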

Data set [16] in a line: Half life in Sprague-Dawley rat at 25 mg/kg, po measured up to 48 hrs by LC-MS/MS analysis. It counts as ADME, organism-based. To be noted: in vivo. Put shortly: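 Overnight-fasted male SD rats (about 250−270 g), three per group, single oral 25 mg/kg; test compound suspended in 5% CMC-Na, control as sodium salt in phosphate buffer. Blood sampled 0.25–48 h, plasma by centrifugation, stored −40 °C, quantified by LC−MS/MS against plasma standard curve (3–3000 ng/mL) with internal standard; model-fitted PK parameters.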

Data set [17] is described as follows: Toxicity in BALB/c mouse xenografted with human HCT116 cells assessed as effect on heart tissue at 60 to 90 mg/kg, po administered twice daily for 4 weeks and measured every 3 days by HE staining based assay. The class given is organism-based, HCT-116. To be noted: in vivo, 672 h, dose 60-90 mg/kg. Put shortly:
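Male 5-week BALB/c nude mice (16−18 g), 0.2 mL of 5 × 10⁷ cells/mL HCT-116 injected into right armpit; at ~100 mm³ randomized, 5/group; intragastric 60 or 90 mg/kg twice daily for 4 weeks; tumor volume and body weight every 3 days; after sacrifice heart, liver, spleen, lung, kidney HE-stained.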

Active and inactive are the calls of the source. No cut-off for these calls is given here.

This note sets out measurements from ChEMBL document CHEMBL4808178 (J Med Chem, 2021).

Epidermal growth factor receptor (Homo sapiens), sequence (P00533 whole entry): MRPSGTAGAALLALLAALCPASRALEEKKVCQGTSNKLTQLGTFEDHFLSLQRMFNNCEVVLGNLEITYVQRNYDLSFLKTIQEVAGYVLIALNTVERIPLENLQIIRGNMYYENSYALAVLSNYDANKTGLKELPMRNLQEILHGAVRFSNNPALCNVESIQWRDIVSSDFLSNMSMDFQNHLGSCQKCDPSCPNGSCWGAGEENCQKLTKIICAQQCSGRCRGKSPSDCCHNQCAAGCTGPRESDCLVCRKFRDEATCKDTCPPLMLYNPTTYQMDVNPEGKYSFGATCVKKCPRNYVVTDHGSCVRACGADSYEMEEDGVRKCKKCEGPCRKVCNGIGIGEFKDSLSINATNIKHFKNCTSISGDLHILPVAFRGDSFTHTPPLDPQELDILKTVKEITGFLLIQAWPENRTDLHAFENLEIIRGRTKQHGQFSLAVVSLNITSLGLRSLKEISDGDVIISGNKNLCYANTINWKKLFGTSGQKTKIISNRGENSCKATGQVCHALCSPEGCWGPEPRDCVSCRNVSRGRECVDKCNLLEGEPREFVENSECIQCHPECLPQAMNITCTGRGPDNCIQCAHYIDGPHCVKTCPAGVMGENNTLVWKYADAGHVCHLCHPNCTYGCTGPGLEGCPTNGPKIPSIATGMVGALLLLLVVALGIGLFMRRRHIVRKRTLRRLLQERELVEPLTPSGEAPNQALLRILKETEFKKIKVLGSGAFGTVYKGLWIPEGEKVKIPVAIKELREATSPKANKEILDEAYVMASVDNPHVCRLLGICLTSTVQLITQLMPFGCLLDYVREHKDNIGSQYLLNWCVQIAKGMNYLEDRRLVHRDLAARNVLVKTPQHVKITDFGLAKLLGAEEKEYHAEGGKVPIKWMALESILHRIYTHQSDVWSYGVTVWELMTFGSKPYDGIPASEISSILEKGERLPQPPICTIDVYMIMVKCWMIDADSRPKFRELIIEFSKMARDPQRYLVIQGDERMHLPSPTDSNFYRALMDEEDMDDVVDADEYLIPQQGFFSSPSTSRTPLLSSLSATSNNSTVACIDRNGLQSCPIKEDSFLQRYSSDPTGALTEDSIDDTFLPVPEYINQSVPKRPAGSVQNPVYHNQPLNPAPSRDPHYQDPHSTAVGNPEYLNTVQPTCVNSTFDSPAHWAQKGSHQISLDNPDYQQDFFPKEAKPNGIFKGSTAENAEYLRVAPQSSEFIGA
Serine/threonine-protein kinase PLK1 (Homo sapiens), sequence (P53350 whole entry): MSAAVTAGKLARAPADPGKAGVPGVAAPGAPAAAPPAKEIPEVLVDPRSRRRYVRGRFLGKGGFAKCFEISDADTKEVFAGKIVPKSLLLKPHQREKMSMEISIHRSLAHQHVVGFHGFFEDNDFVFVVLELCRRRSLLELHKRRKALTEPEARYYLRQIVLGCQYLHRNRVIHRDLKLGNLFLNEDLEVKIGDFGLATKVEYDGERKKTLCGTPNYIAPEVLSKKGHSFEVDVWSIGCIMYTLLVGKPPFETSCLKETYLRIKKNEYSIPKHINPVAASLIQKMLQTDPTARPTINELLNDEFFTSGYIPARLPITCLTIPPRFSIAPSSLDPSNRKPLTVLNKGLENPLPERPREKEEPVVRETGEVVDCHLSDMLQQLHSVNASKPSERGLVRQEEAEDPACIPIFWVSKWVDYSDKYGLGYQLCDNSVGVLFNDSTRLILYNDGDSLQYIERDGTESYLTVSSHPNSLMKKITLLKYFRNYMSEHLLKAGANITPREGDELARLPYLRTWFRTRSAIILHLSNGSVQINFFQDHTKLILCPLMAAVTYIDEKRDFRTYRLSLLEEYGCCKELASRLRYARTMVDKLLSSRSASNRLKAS

As to `O=C(NCCO)c1ccc2c(c1)nc(Nc1cccc(Cl)c1)c1ccncc12`, the Activity in [1] amounted to 34.1%; in data set [2] it was 40.5%; in the data set on HCT-116 [7], 18%; with HCT-116 [8], 14.3%; in the data set with HCT-116 [9], 7%; in the data set with HCT-116 [10], 23.4%. The Activity in the data set on HCT-116 [11] was 7.6%; with HCT-116 [12], 8.7%; in the data set with HCT-116 [13] it was 22.72%; in data set [17], “Non-Toxic”. The IC50 in the data set on PC-3 is 4.53 µM; in data set [4], 0.1 µM. Also, in data set [3], the inhibition entry is “Dose-Dependent Effect”. In addition, in the data set on HCT-116 [5], the inhibition result is “Active”. Moreover, the viability at 5 µM in the data set on HCT-116 [6] came to 60.7%. Also, the outcome in the data set on HCT-116 [14] was Active. Moreover, the Tmax in data set [15] is 2.33 h. The compound also gave a half-life in data set [16] of 6.67 h.
